Assays:
[1] = AUC (infinity) in BCRP knockout Sprague-Dawley rat at 1 mg/kg, iv by LC-MS/MS analysis; assay type: ADME, organism-based; parameters: time infinity, dose 1 mg/kg, route intravenous; details: plasma
[2] = Cmax in wild-type Sprague-Dawley rat at 10 mg/kg, po by LC-MS/MS analysis; assay type: ADME, organism-based; parameters: dose 10 mg/kg, route oral; details: in vivo
In short: (§1)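 Male Sprague-Dawley rats (knockout or wild type matched for age and weight), femoral artery and vein cannulated, at least 2 days recovery. Crossover design: IV bolus 1 mg/kg on day 0 (saline with 0.2 M equivalents HCl), oral gavage 10 mg/kg on day 3 (water with 0.2 M equivalents HCl). Arterial plasma sampled to 24 h (Mdr1a oral arm to 4 h). Analysed by LC-MS/MS and noncompartmental analysis.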

in vivo [3] = details: Sprague-Dawley, rat, po, 10 mg/kg
in vivo [4] = details: Sprague-Dawley, rat, plasma, po, 10 mg/kg
Rattus norvegicus [5] = experiment: Toxicity in MDR1A knockout Sprague-Dawley rat assessed as lacrimation at 10 mg/kg, po after 1 to 2 hrs; assay type: organism-based; parameters: dose 10 mg/kg, route oral; details: in vivo
In short: (§2)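 Independent veterinary staff recorded clinical central signs. After oral dosing, animals were observed 1–2 h post-dose and again at 4 h, when sampling stopped and the animals were discontinued.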

[6] = Tmax in MRP2 knockout Sprague-Dawley rat at 10 mg/kg, po by LC-MS/MS analysis; assay type: ADME, organism-based; parameters: dose 10 mg/kg, route oral; details: in vivo; in short: as §1
[7] = Oral bioavailability in MDR1A knockout Sprague-Dawley rat at 10 mg/kg by LC-MS/MS analysis; assay type: ADME, organism-based; details: in vivo; in short: as §1
in vivo [8] = details: Sprague-Dawley, rat, plasma, po, 10 mg/kg; remark: listed apart in the source
Rattus norvegicus [9] = experiment: Toxicity in MDR1A knockout Sprague-Dawley rat assessed as shallow breathing at 10 mg/kg, po after 1 to 2 hrs; assay type: organism-based; parameters: dose 10 mg/kg, route oral; details: in vivo; in short: as §2
[10] = Oral bioavailability in MRP2 knockout Sprague-Dawley rat at 10 mg/kg by LC-MS/MS analysis; assay type: ADME, organism-based; details: in vivo; in short: as §1
[11] = Volume of distribution at steady state in BCRP knockout Sprague-Dawley rat at 1 mg/kg, iv by LC-MS/MS analysis; assay type: ADME, organism-based; parameters: dose 1 mg/kg, route intravenous; details: in vivo, read-out: Vdss; in short: as §1
[12] = Half life in MRP2 knockout Sprague-Dawley rat at 1 mg/kg, iv by LC-MS/MS analysis; assay type: ADME, organism-based; parameters: dose 1 mg/kg, route intravenous; details: in vivo
In short: as §1, with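 “HCl).” for “HCl). Arterial plasma sampled to 24 h (Mdr1a oral arm to 4 h).”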

in vivo [13] = details: Sprague-Dawley, rat, plasma, po, 10 mg/kg; remark: listed apart in the source
[14] = Half life in wild-type Sprague-Dawley rat at 10 mg/kg, po by LC-MS/MS analysis; assay type: ADME, organism-based; parameters: dose 10 mg/kg, route oral; details: in vivo; in short: as §1
Rattus norvegicus [15] = experiment: Toxicity in MDR1A knockout Sprague-Dawley rat assessed as mortality at 10 mg/kg, po after 4 hrs; assay type: organism-based; parameters: dose 10 mg/kg, route oral; details: in vivo; in short: as §2
[16] = Half life in MRP2 knockout Sprague-Dawley rat at 10 mg/kg, po by LC-MS/MS analysis; assay type: ADME, organism-based; parameters: dose 10 mg/kg, route oral; details: in vivo; in short: as §1
[17] = Tmax in wild-type Sprague-Dawley rat at 10 mg/kg, po by LC-MS/MS analysis; assay type: ADME, organism-based; parameters: dose 10 mg/kg, route oral; details: in vivo; in short: as §1
[18] = Oral bioavailability in wild-type Sprague-Dawley rat at 10 mg/kg by LC-MS/MS analysis; assay type: ADME, organism-based; details: in vivo; in short: as §1
[19] = Half life in BCRP knockout Sprague-Dawley rat at 10 mg/kg, po by LC-MS/MS analysis; assay type: ADME, organism-based; parameters: dose 10 mg/kg, route oral; details: in vivo; in short: as §1
[20] = Half life in BCRP knockout Sprague-Dawley rat at 1 mg/kg, iv by LC-MS/MS analysis; assay type: ADME, organism-based; parameters: dose 1 mg/kg, route intravenous; details: in vivo; in short: as §1
[21] = AUC (infinity) in MRP2 knockout Sprague-Dawley rat at 1 mg/kg, iv by LC-MS/MS analysis; assay type: ADME, organism-based, Plasma; parameters: time infinity, dose 1 mg/kg, route intravenous; details: Sprague-Dawley, plasma
Rattus norvegicus [22] = experiment: Toxicity in MDR1A knockout Sprague-Dawley rat assessed as eye protrusion at 10 mg/kg, po after 1 to 2 hrs; assay type: organism-based; parameters: dose 10 mg/kg, route oral; details: in vivo; in short: as §2
[23] = Cmax in BCRP knockout Sprague-Dawley rat at 10 mg/kg, po by LC-MS/MS analysis; assay type: ADME, organism-based; parameters: dose 10 mg/kg, route oral; details: in vivo; in short: as §1
[24] = Oral bioavailability in BCRP knockout Sprague-Dawley rat at 10 mg/kg by LC-MS/MS analysis; assay type: ADME, organism-based; details: in vivo; in short: as §1
Rattus norvegicus [25] = experiment: Toxicity in MDR1A knockout Sprague-Dawley rat assessed as lethargic behavior at 1 mg/kg, iv; assay type: organism-based; parameters: dose 1 mg/kg, route intravenous; details: in vivo
Rattus norvegicus [26] = experiment: Toxicity in MDR1A knockout Sprague-Dawley rat assessed as hypoactive behavior at 10 mg/kg, po after 1 to 2 hrs; assay type: organism-based; parameters: dose 10 mg/kg, route oral; details: in vivo; in short: as §2
Rattus norvegicus [27] = experiment: Toxicity in MDR1A knockout Sprague-Dawley rat assessed as stupor at 10 mg/kg, po after 4 hrs; assay type: organism-based; parameters: dose 10 mg/kg, route oral; details: in vivo; in short: as §2
[28] = Cmax in MDR1A knockout Sprague-Dawley rat at 10 mg/kg, po by LC-MS/MS analysis; assay type: ADME, organism-based; parameters: dose 10 mg/kg, route oral; details: in vivo; in short: as §1
[29] = Half life in MDR1A knockout Sprague-Dawley rat at 1 mg/kg, iv by LC-MS/MS analysis; assay type: ADME, organism-based; parameters: dose 1 mg/kg, route intravenous; details: in vivo; in short: as §1
[30] = Volume of distribution at steady state in MRP2 knockout Sprague-Dawley rat at 1 mg/kg, iv by LC-MS/MS analysis; assay type: ADME, organism-based; parameters: dose 1 mg/kg, route intravenous; details: in vivo, read-out: Vdss; in short: as §1
[31] = AUC (infinity) in wild-type Sprague-Dawley rat at 1 mg/kg, iv by LC-MS/MS analysis; assay type: ADME, organism-based; parameters: time infinity, dose 1 mg/kg, route intravenous; details: plasma
[32] = Half life in wild-type Sprague-Dawley rat at 1 mg/kg, iv by LC-MS/MS analysis; assay type: ADME, organism-based; parameters: dose 1 mg/kg, route intravenous; details: in vivo; in short: as §1
[33] = Volume of distribution at steady state in MDR1A knockout Sprague-Dawley rat at 1 mg/kg, iv by LC-MS/MS analysis; assay type: ADME, organism-based; parameters: dose 1 mg/kg, route intravenous; details: in vivo, read-out: Vdss; in short: as §1
[34] = Tmax in BCRP knockout Sprague-Dawley rat at 10 mg/kg, po by LC-MS/MS analysis; assay type: ADME, organism-based; parameters: dose 10 mg/kg, route oral; details: in vivo; in short: as §1
[35] = Tmax in MDR1A knockout Sprague-Dawley rat at 10 mg/kg, po by LC-MS/MS analysis; assay type: ADME, organism-based; parameters: dose 10 mg/kg, route oral; details: in vivo; in short: as §1
[36] = Cmax in MRP2 knockout Sprague-Dawley rat at 10 mg/kg, po by LC-MS/MS analysis; assay type: ADME, organism-based; parameters: dose 10 mg/kg, route oral; details: in vivo; in short: as §1
[37] = AUC (infinity) in MDR1A knockout Sprague-Dawley rat at 1 mg/kg, iv by LC-MS/MS analysis; assay type: ADME, organism-based; parameters: time infinity, dose 1 mg/kg, route intravenous; details: plasma
in vivo [38] = details: Sprague-Dawley, rat, po, 10 mg/kg; remark: listed apart in the source
[39] = Volume of distribution at steady state in wild-type Sprague-Dawley rat at 1 mg/kg, iv by LC-MS/MS analysis; assay type: ADME, organism-based; parameters: dose 1 mg/kg, route intravenous; details: in vivo, read-out: Vdss; in short: as §1

SMILES: CN(C)C(=O)C(CCN1CCC(O)(c2ccc(Cl)cc2)CC1)(c1ccccc1)c1ccccc1 [LOPERAMIDE]
- AUC(0-inf) [1]: 161 ng·h/mL
- Cmax [2]: 90 ng/mL
- AUC(0-t) at 4 h (in vivo [3]): 651 ng·h/mL
- AUC(0-inf) (in vivo [4]): 806 ng·h/mL
- Activity (Rattus norvegicus [5]): Toxic
- Tmax [6]: 0.4 h
- bioavailability [7]: 34%
- AUC(0-inf) (in vivo [8]): 1020 ng·h/mL
- Activity (Rattus norvegicus [9]): Toxic
- bioavailability [10]: 60%
- Vd [11]: 11.5 L/kg
- half-life [12]: 1.1 h
- AUC(0-inf) (in vivo [13]): 980 ng·h/mL
- half-life [14]: 13 h
- Activity (Rattus norvegicus [15]): Toxic
- half-life [16]: 13 h
- Tmax [17]: 0.3 h
- bioavailability [18]: 16%
- half-life [19]: 15 h
- half-life [20]: 1.5 h
- AUC(0-inf) [21]: 122 ng·h/mL
- Activity (Rattus norvegicus [22]): Toxic
- Cmax [23]: 69 ng/mL
- bioavailability [24]: 40%
- Activity (Rattus norvegicus [25]): Toxic
- Activity (Rattus norvegicus [26]): Toxic
- Activity (Rattus norvegicus [27]): Toxic
- Cmax [28]: 226 ng/mL
- half-life [29]: 1.5 h
- Vd [30]: 21.2 L/kg
- AUC(0-inf) [31]: 131 ng·h/mL
- half-life [32]: 1 h
- Vd [33]: 7.9 L/kg
- Tmax [34]: 0.7 h
- Tmax [35]: 0.8 h
- Cmax [36]: 60 ng/mL
- AUC(0-inf) [37]: 243 ng·h/mL
- AUC(0-t) at 4 h (in vivo [38]): 184 ng·h/mL
- Vd [39]: 9 L/kg
